Among the data in ChEMBL document CHEMBL1821634, “Design and synthesis of (+)-discodermolide-paclitaxel hybrids leading to enhanced biological activity” (J Med Chem, 2011) are IC50 and Activity values, retold here.

For one assay, the system named is A549. As to the kind of experiment: Antiproliferative activity against human A549 cells after 72 hrs by SRB method. It counts as functional, cell-based. The following applies: A549, 72 h. The method, boiled down: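 Cells kept in RPMI with 10% FBS; 800 A549 cells seeded per well, drugs added at increasing concentrations 18 h after plating. Incubated 72 h at 37 °C, then fixed and stained with SRB. IC50 taken as concentration inhibiting growth by 50%.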
(In general: In SRB staining, fixed cells bind dye roughly in proportion to their protein.)

For a further assay, the system named is MCF7. Briefly: Antiproliferative activity against human MCF7 cells after 96 hrs by SRB method. The class given is functional, cell-based. Particulars: MCF7, 96 h. The method, boiled down: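 MCF-7 cells grown in RPMI plus 10% fetal bovine serum, seeded at 2000 per well. Increasing drug concentrations added 18 h post-plating. Incubation for 96 h at 37 °C, with the later fixation allowing for growth rate, then SRB staining. IC50 is the concentration giving 50% growth inhibition.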

The species named for a further assay is Bos taurus. As to the kind of experiment: Induction of bovine brain tubulin polymerization at 3 uM after 30 mins by SDS-PAGE. The method, boiled down: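 Tubulin (2.5 μM) in 0.1 M MES, 1 mM EGTA, 1 mM MgCl₂ with 2 mM GTP, incubated with drug at 3 μM for 30 min at 37 °C. Polymer pelleted at 120000g, 37 °C, 1 h. Pellet dissolved in SDS sample buffer and analysed by SDS-PAGE.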

Activity calls are given as the source filed them. No cut-off for these calls is given here.

By IC50 is commonly meant the concentration that inhibits the measured activity by half. Low values mean greater potency in that assay, high ones weaker potency in that assay. Turning to `C=C/C=C\[C@H](C)[C@H](OC(N)=O)[C@@H](C)[C@H](O)[C@@H](C)C/C(C)=C\[C@H](C)[C@@H](O)[C@@H](C)/C=C\[C@@H](O)C[C@@H]1OC(=O)[C@H](C)[C@@H](O)[C@H]1C` [DISERMOLIDE], the IC50 in the assay on A549 turned out to be 9.34 nM; in the assay with MCF7 it was 7.98 nM. For the same compound, in the assay listed under Bos taurus, the result was Active.
Taken in the same sequence, the figures for `C=C/C=C\[C@H](C)[C@H](OC(=O)NCCCCNC(=O)c1ccc(N=[N+]=[N-])cc1)[C@@H](C)[C@H](O)[C@@H](C)C/C(C)=C\[C@H](C)[C@@H](O)[C@@H](C)/C=C\[C@@H](O)C[C@@H]1OC(=O)[C@H](C)[C@@H](O)[C@H]1C` were 3.76 nM, 2.71 nM and “Active”.
Taken in the same sequence, the figures for `C=C/C=C\[C@H](C)[C@H](OC(=O)NCCCNC(=O)c1cccc(N=[N+]=[N-])c1)[C@@H](C)[C@H](O)[C@@H](C)C/C(C)=C\[C@H](C)[C@@H](O)[C@@H](C)/C=C\[C@@H](O)C[C@@H]1OC(=O)[C@H](C)[C@@H](O)[C@H]1C` were 1.05 nM, 1.66 nM and “Active”.
Taken in the same sequence, the figures for `C=C/C=C\[C@H](C)[C@H](OC(=O)NCCCNC(=O)c1ccc(C2(C(F)(F)F)N=N2)cc1)[C@@H](C)[C@H](O)[C@@H](C)C/C(C)=C\[C@H](C)[C@@H](O)[C@@H](C)/C=C\[C@@H](O)C[C@@H]1OC(=O)[C@H](C)[C@@H](O)[C@H]1C` were 2.64 nM, 1.92 nM and “Active”.
Regarding `CC(=O)O[C@H]1C(=O)[C@@]2(C)[C@H]([C@H](OC(=O)c3ccccc3)[C@]3(O)C[C@H](OC(=O)[C@H](O)[C@@H](NC(=O)c4ccccc4)c4ccccc4)C(C)=C1C3(C)C)[C@]1(OC(C)=O)CO[C@@H]1C[C@@H]2O` [PACLITAXEL], the values for the IC50 in the assay on A549 and in the assay on MCF7 were 3.14 nM and 0.91 nM, respectively.
Turning to `C=C/C=C\[C@H](C)[C@H](OC(=O)NCCNC(=O)c1ccc(N=[N+]=[N-])cc1)[C@@H](C)[C@H](O)[C@@H](C)C/C(C)=C\[C@H](C)[C@@H](O)[C@@H](C)/C=C\[C@@H](O)C[C@@H]1OC(=O)[C@H](C)[C@@H](O)[C@H]1C`, the figures for the IC50 in the assay on A549 and with MCF7 were 5.61 nM and 3.64 nM, respectively. Moreover, in the assay listed under Bos taurus, the outcome was Active.
Taken in the same sequence, the figures for `C=C/C=C\[C@H](C)[C@H](OC(=O)NCCCNC(=O)c1ccc(N=[N+]=[N-])cc1)[C@@H](C)[C@H](O)[C@@H](C)C/C(C)=C\[C@H](C)[C@@H](O)[C@@H](C)/C=C\[C@@H](O)C[C@@H]1OC(=O)[C@H](C)[C@@H](O)[C@H]1C` were 1.21 nM, 1.9 nM and “Active”.
